No end group written: not given here. rhodamine = not defined here

This is an account of results in paper PMC2819025 (Biochemistry, 2010).

The target of experiment [1] is par3-PDZ3. The conditions noted are these: read-out: Kd for par3-PDZ3; reported value; ref [16]; cited from earlier work.
The target in experiment [2] is par3-PDZ3 (Mus musculus, UniProt Q99NH2). Description: Fluorescence polarization titration of rhodamine-labeled peptides with par3-PDZ3. It is filed as binding, M. musculus. Conditions: rhodamine labeled peptide. The procedure, abridged:
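Mouse par3-PDZ3 (residues 581–689) was expressed in E. coli SG13009 with a cleavable N-terminal His8 tag, purified by Ni2+ affinity, TEV-cleaved and cation-exchange purified. Increasing par3-PDZ3 was titrated into 100nM N-terminally rhodamine-labelled synthetic peptide in 50mM HEPES, 100mM NaCl, 1mM DTT, 1mM EDTA, pH 7.4, 298K (ex 562nm/em 582nm). Kd came from fitting a single-site hyperbolic binding equation.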

The target of experiment [3] is par3-PDZ3 (residues 581 to 689 of M. musculus par3) (M. musculus, UniProt Q99NH2 581-689). Put plainly: fluorescence polarisation.
Sequence of par3-PDZ3 (residues 581 to 689 of M. musculus par3) (Q99NH2 581-689): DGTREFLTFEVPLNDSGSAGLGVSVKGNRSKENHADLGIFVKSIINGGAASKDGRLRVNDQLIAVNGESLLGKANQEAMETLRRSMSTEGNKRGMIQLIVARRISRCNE

Sequence of par3-PDZ3 (Mus musculus, UniProt Q99NH2) (Q99NH2 581-689): as above

Regarding DEDQHSQITKVcoo-, the dissociation constant Kd on par3-PDZ3 [1] was 19 µM.

For the molecule QHSQITKVcoo-, the “interaction with par3-PDZ3 (detected or not)” value on par3-PDZ3 [2] was “failed to detect any interaction”.

On to rhodamine-LYGSDPQEELII (reading uncertain) [rhodamine-labeled VE-Cad (773-784)], for which the affinity in experiment [3], expressed as Kd, was 6 µM.

Consider rhodamine-LAGSDPQEELII (peptide, UniProt P55284 773-784, looked up, reading uncertain) [rhodamine-labeled VE-Cad (773-784) Y774A], for which, in experiment [3], the binding result is “binds”.
